Measured values gathered from unrelated publications.
Target: Homeodomain-interacting protein kinase 4 (HIPK4, Homo sapiens, UniProt Q8NE63)
Residues used in one study (Q8NE63 1-616): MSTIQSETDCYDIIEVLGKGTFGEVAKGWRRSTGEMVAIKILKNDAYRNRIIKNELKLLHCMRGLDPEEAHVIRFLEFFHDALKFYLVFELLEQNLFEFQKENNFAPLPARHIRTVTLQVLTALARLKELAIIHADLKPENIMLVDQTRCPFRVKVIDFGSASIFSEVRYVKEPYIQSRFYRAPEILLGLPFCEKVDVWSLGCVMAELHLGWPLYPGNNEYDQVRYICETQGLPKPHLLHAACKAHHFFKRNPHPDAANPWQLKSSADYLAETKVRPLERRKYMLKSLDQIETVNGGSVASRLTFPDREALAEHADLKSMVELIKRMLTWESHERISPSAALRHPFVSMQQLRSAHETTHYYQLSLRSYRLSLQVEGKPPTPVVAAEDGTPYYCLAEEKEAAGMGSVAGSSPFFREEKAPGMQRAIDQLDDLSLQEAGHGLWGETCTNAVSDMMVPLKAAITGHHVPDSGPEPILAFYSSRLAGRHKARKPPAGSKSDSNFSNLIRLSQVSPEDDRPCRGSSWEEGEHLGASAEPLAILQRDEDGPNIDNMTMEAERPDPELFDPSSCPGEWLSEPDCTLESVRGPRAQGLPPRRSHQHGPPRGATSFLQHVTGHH

O=C(NCCCN1CCOCC1)c1ccc(Nc2ncc(Cl)c(-c3ccc(Cl)s3)n2)cc1  remaining binding (binding; competition with immobilised ligand; 1 µM): 14%
CN(C)CC#Cc1ccc(OCCCc2sc(N3CCc4cccc(C(=O)Nc5nc6ccccc6s5)c4C3)nc2C(=O)O)c(F)c1  remaining binding (cell-free assay; competition with immobilised ligand; 1 µM): 100%
O=C(NCC1CCOCC1)c1n[nH]cc1NC(=O)c1c(F)cccc1F  remaining binding (binding; competition with immobilised ligand; 1 µM): 78%
Cc1cnc(Nc2ccc(C(=O)N3CCC(N4CCCC4)CC3)cc2)nc1-c1cc2ccccc2s1  remaining binding (binding; competition with immobilised ligand; 1 µM): 1.3%
Nc1c(C(=O)NCc2ccc(C(=O)NCCCC3CCCCC3)cc2)cnn1-c1ccccc1  remaining binding (cell-free assay; competition with immobilised ligand; 0.1 µM): 100%
COc1ccnn2ncc(-c3ccnc(N(C)C)n3)c12  remaining binding (binding; 1 µM): 100%
FC(F)(F)Oc1cccc(-c2cnc3ccc(-c4ccncc4)nn23)c1  remaining binding (cell-free assay; competition with immobilised ligand; 5 µM): 5.2%
C[C@@H]1CN(c2cc(-c3n[nH]c4ccc(OC5(C)CC5)cc34)ncn2)C[C@H](C)O1  remaining binding (cell-free assay; competition with immobilised ligand; 0.1 µM): 97%
CC1CCCN1c1nccc(-c2cnn3ncccc23)n1 (stereo not shown)  remaining binding (binding; 1 µM): 97%
O=C(c1ccc(Nc2ncc(Cl)c(-c3cc4ccccc4s3)n2)cc1)N1CCC(N2CCCC2)CC1  remaining binding (binding; competition with immobilised ligand; 1 µM): 2.5%
CCN1CCN(Cc2ccc(C(=O)Nc3ccc(C)c(Oc4ccc5c(c4)CC(=O)N5)c3)cc2C(F)(F)F)CC1  remaining binding (binding; competition with immobilised ligand; 1 µM): 100%
COc1cnc(Nc2cccc(S(N)(=O)=O)c2)nc1N1CCN(c2ccccc2)CC1  remaining binding (binding; competition with immobilised ligand; 1 µM): 99%
CN(C)c1ncc(F)c(-c2cnn3ncccc23)n1  remaining binding (binding; 1 µM): 100%
COc1ncc2cc3ccccc3nc2c1C#N  remaining binding (cell-free assay; competition with immobilised ligand; 5 µM): 100%
CN(C)c1nccc(-c2cnn3ncccc23)n1  remaining binding (binding; 1 µM): 75%
CN(C)C(=O)Cn1cc(-c2nc([C@@](C)(c3ccc(-c4cnc(N)nc4)cc3)C3CC3)no2)cn1  remaining binding (cell-free assay; competition with immobilised ligand; 1 µM): 70%
Cc1cnn2ncc(-c3ccnc(N(C)C)n3)c2c1  remaining binding (binding; 1 µM): 77%
C[C@H](c1ccnc(Nc2nc3ccc(-c4cc(N(C)C)ncn4)cc3[nH]2)c1)N1CCN(C(=O)CC(F)(F)F)CC1  remaining binding (cell-free assay; competition with immobilised ligand; 0.1 µM): 100%
C[C@@H]1CCN(c2nccc(-c3cnn4ncccc34)n2)C1  remaining binding (binding; 1 µM): 92%
Cc1cc(C)c(-n2ccn3nc(-c4cccnc4)cc23)cc1NC(=O)c1cc(C#N)cc(S(F)(F)(F)(F)F)c1  remaining binding (cell-free assay; competition with immobilised ligand; 0.1 µM): 95.6%
N[C@@H]1CCN(c2nccc(-c3cnn4ncccc34)n2)C1  remaining binding (binding; 1 µM): 98%
CN(C(=O)c1ccccc1)c1cc(N(C)c2ccc3c(c2)CCc2ccc(C(=O)NCCN4CCOCC4)cc2C3=O)ccc1F  remaining binding (cell-free assay; competition with immobilised ligand; 1 µM): 100%
